# Measured values: ChEMBL document CHEMBL3739258, “Click-based synthesis of bromotyrosine alkaloid analogs as potential anti-biofilm leads for SAR studies” (Bioorg Med Chem Lett, 2015)
# Columns and labels:
# [1] = system: Paracoccus sp.; assay: Antibiofilm activity against Paracoccus sp. 4M6 assessed as microbial adhesion at 200 uM after 15 hrs by Syto61 based-fluorescence analysis relative to control; format: functional
# Procedure, shortened: (§1)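 Cells grown in VNSS at 20 °C to stationary phase, centrifuged, and resuspended in sterile artificial seawater to OD600 0.2–0.4. Suspension incubated with compound at 200 µM in triplicate for 15 h at 20 °C. Loose cells removed with three washes in 36 g/L NaCl. Attached cells stained 10 min at room temperature with 40 µmol/L Syto 61, then washed and the stain solubilised. Fluorescence read at ex 615/em 670 nm against untreated adhesion-control wells.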
# [2] = system: Pseudoalteromonas lipolytica; assay: Antibiofilm activity against Pseudoalteromonas lipolytica TC8 assessed as microbial adhesion at 200 uM after 15 hrs by Syto61 based-fluorescence analysis relative to control; format: functional; procedure, shortened: as §1
# [3] = system: Pseudoalteromonas ulvae; assay: Antibiofilm activity against Pseudoalteromonas ulvae TC14 assessed as microbial adhesion at 200 uM after 15 hrs by Syto61 based-fluorescence analysis relative to control; format: functional; procedure, shortened: as §1
# [4] = system: Pseudoalteromonas lipolytica; assay: Antibiofilm activity against Pseudoalteromonas lipolytica TC8 assessed as reduction in adhesion after 15 hrs by Syto61 based-fluorescence analysis relative to control; format: functional; conditions: TC8, 15 h
# Procedure, shortened: (§2)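 Adhesion assay: cells from a 20 °C VNSS stationary-phase culture were resuspended in artificial seawater (OD600 0.2–0.4). They were exposed to a range of compound concentrations in triplicate for 15 h at 20 °C, then washed with 36 g/L NaCl and stained 10 min with 40 µmol/L Syto 61. Fluorescence was read at ex 615/em 670 nm relative to bacteria-only controls. EC50 came from dose-response curve fitting.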
# [5] = system: Pseudoalteromonas ulvae; assay: Antibiofilm activity against Pseudoalteromonas ulvae TC14 assessed as reduction in adhesion after 15 hrs by Syto61 based-fluorescence analysis relative to control; format: functional; conditions: TC14, 15 h; procedure, shortened: as §2
# [6] = Toxicity in Paracoccus sp. 4M6 assessed as effect on viability at 100 uM after 6 hrs by resazurin-staining assay relative to control
# Procedure, shortened: (§3)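 Strains grown in VNSS at 20 °C. Bacterial suspension added to VNSS wells containing compound at 100 µM, triplicate, with solvent and untreated controls. OD600 followed hourly for 6 h. Resazurin was then added and fluorescence read after 2 h. Percent viability was calculated as in the Syto 61 adhesion assay.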
# [7] = Toxicity in Pseudoalteromonas lipolytica TC8 assessed as growth inhibition at 100 uM after 15 hrs by Syto61 based-fluorescence analysis relative to control
# [8] = Toxicity in Pseudoalteromonas lipolytica TC8 assessed as effect on viability at 100 uM after 6 hrs by resazurin-staining assay relative to control; procedure, shortened: as §3
# [9] = Toxicity in Paracoccus sp. 4M6 assessed as growth inhibition at 100 uM after 15 hrs by Syto61 based-fluorescence analysis relative to control
# [10] = system: Paracoccus sp.; assay: Antibiofilm activity against Paracoccus sp. 4M6 assessed as reduction in adhesion after 15 hrs by Syto61 based-fluorescence analysis relative to control; format: functional; conditions: Paracoccus sp. (in: a-proteobacteria), 4M6, 15 h; procedure, shortened: as §2
# [11] = Toxicity in Pseudoalteromonas ulvae TC14 assessed as effect on viability at 100 uM after 6 hrs by resazurin-staining assay relative to control; procedure, shortened: as §3
# [12] = Toxicity in Pseudoalteromonas ulvae TC14 assessed as growth inhibition at 100 uM after 15 hrs by Syto61 based-fluorescence analysis relative to control
EC50 [4] [µM],EC50 [5] [µM],EC50 [10] [µM],Structure (SMILES),Activity [1] [%],Activity [2] [%],Activity [3] [%],Activity [6],Activity [7],Activity [8],Activity [9],Activity [11],Activity [12]
–,–,–,O=C(NCCc1cnc[nH]1)c1cn(CCc2ccc(O)cc2)nn1,>75,>75,>75,–,–,–,–,–,–
104,32.6,72.9,COc1ccc(CCn2cc(C(=O)NCCc3ccc(O)cc3)nn2)cc1Br,28.2,35,18.7,Non-toxic,Non-toxic,Non-toxic,Non-toxic,Non-toxic,–
17.9,9.3,144,CC1(C)S[C@@H]2[C@H](NC(=O)[C@H](N)c3ccccc3)C(=O)N2[C@H]1C(=O)O [AMPICILLIN],33.9,8.9,4.9,Toxic,Toxic,Toxic,Toxic,Toxic,–
–,–,–,COc1ccc(CCn2cc(C(=O)NCCCNC(=N)N)nn2)cc1Br.O=C(O)C(F)(F)F,>75,>75,>75,–,–,–,–,–,–
–,–,–,COc1ccc(CCn2cc(C(=O)NCCNC(=N)N)nn2)cc1Br.O=C(O)C(F)(F)F,>75,>75,>75,–,–,–,–,–,–
–,–,–,COc1ccc(Cn2cc(C(=O)NCCCCN)nn2)cc1Br.O=C(O)C(F)(F)F,>75,>75,>75,–,–,–,–,–,–
113,69.3,156,O=C(NCCc1ccc(O)cc1)c1cn(CCc2ccc(O)c(Br)c2)nn1,43.4,35,31.4,Non-toxic,Non-toxic,Non-toxic,Non-toxic,Non-toxic,–
–,–,–,COc1ccc(Cn2cc(C(=O)NCCCCNC(=N)N)nn2)cc1Br.O=C(O)C(F)(F)F,>75,>75,>75,–,–,–,–,–,–
–,–,–,COc1ccc(CCn2cc(C(=O)NCCc3cnc[nH]3)nn2)cc1Br,>75,>75,>75,–,–,–,–,–,–
–,–,–,O=C(NCCc1cnc[nH]1)c1cn(CCc2ccc(O)c(Br)c2)nn1,>75,>75,>75,–,–,–,–,–,–
–,–,–,COc1ccc(Cn2cc(C(=O)NCCNC(=N)N)nn2)cc1Br.O=C(O)C(F)(F)F,>75,>75,>75,–,–,–,–,–,–
–,–,–,COc1ccc(Cn2cc(C(=O)NCCCNC(=N)N)nn2)cc1Br.O=C(O)C(F)(F)F,>75,>75,>75,–,–,–,–,–,–
–,–,–,COc1ccc(CCn2cc(C(=O)NCCCN)nn2)cc1Br.O=C(O)C(F)(F)F,>75,>75,>75,–,–,–,–,–,–
134,40,97.3,COc1ccc(Cn2cc(C(=O)NCCc3ccc(O)cc3)nn2)cc1Br,31.2,38.3,20.7,Non-toxic,Non-toxic,Non-toxic,Non-toxic,Non-toxic,–
170,72.9,196,O=C(NCCc1ccc(O)cc1)c1cn(CCc2ccc(O)cc2)nn1,44.5,43,16,Non-toxic,Non-toxic,Non-toxic,Non-toxic,Non-toxic,–
–,–,–,COc1ccc(CCn2cc(C(=O)NCCN)nn2)cc1Br.O=C(O)C(F)(F)F,>75,>75,>75,–,–,–,–,–,–
–,–,–,COc1ccc(CCn2cc(C(=O)NCCCCN)nn2)cc1Br.O=C(O)C(F)(F)F,>75,>75,>75,–,–,–,–,–,–
–,–,–,COc1ccc(Cn2cc(C(=O)NCCc3cnc[nH]3)nn2)cc1Br,>75,>75,>75,–,–,–,–,–,–
96,26.6,83.2,O=C(NCCc1cc(Br)c(O)c(Br)c1)c1cn(CCc2cc(Br)c(O)c(Br)c2)nn1,38.7,40.32,29.3,Non-toxic,Non-toxic,Non-toxic,Non-toxic,Non-toxic,–
–,–,–,COc1ccc(Cn2cc(C(=O)NCCN)nn2)cc1Br.O=C(O)C(F)(F)F,>75,>75,>75,–,–,–,–,–,–
–,–,–,COc1ccc(CCn2cc(C(=O)NCCCCNC(=N)N)nn2)cc1Br.O=C(O)C(F)(F)F,>75,>75,>75,–,–,–,–,–,–
–,–,–,COc1ccc(Cn2cc(C(=O)NCCCN)nn2)cc1Br.O=C(O)C(F)(F)F,>75,>75,>75,–,–,–,–,–,–
124,40.2,84,COc1ccc(Cn2cc(C(=O)NCCc3cc(Br)c(O)c(Br)c3)nn2)cc1Br,37.9,40,23.3,Non-toxic,Non-toxic,Non-toxic,Non-toxic,Non-toxic,–
67.8,8.8,40.7,COc1ccc(CCn2cc(C(=O)NCCc3cc(Br)c(O)c(Br)c3)nn2)cc1Br,28.8,29.7,5.9,Non-toxic,Non-toxic,Non-toxic,Non-toxic,Non-toxic,Toxic
